pIC50: −log10 of the molar value. Several values for one entry are separate records, joined by “and”; a condition that tells them apart may be missing. Equal values may be shown once. Entries after “also recorded” stand apart in the source; their conditions may differ. Read-outs that look alike come from different tables or passages of the source.
Experiments:
[1] = Rhodium and platinum content of tissues after i.p. treatment; format: in vivo, NSG mice; conditions: Rh-PPO 1 mpk, oxaliplatin 7.5 mpk i.p.
[2] = system: HCT116O MMR-deficient cells; conditions: cited from earlier work; for pIC50: HCT116O MMR-deficient cells
HCT116 xenograft tumors [3] = assay: Survival rate and cause of death, efficacy experiment 1; format: in vivo, NSG mice
Method in brief: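 HCT116 s.c. xenograft NSG mice received i.p. vehicle, test compound or platinum reference plus s.c. saline hydration; n = 10 to 13 per group. Mice were removed when found dead, when declining health required killing, or when tumor diameter exceeded 15 mm. Survival versus starting number gave Kaplan–Meier curves. ILS = (DaysT – DaysC)/DaysC against vehicle controls.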

[4] = cited from earlier work
HCT116 xenograft tumors [5] = assay: Efficacy experiment 1: tumor volume, i.p. dosing; format: in vivo, NSG mice; conditions: for tumor volumes at conclusion of study: day 28, Rh-PPO vs oxaliplatin 7.5 mpk i.p.
Method in brief: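 NSG mice (23 to 34 g) were given 2.5 × 10^6 HCT116 cells in 100 μL McCoy's 5A with 10% FBS, s.c. in the right flank. At ~100 mm3 (11 to 12 d), mice were randomized (10 to 13/group). Test compound in saline was given i.p. three or four times weekly. Vehicle was 0.9% NaCl. Platinum reference in 5% dextrose was given i.p. twice weekly. Mice also received 2 mL s.c. saline twice weekly. Calipers twice weekly; TV = W2L/2.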

CRC cell lines = conditions: on average across CRC cell lines; cited from earlier work
HCT116 xenograft tumors [6] = assay: Intratumoral efficacy experiment; format: in vivo, NSG mice; conditions: 1 mpk intratumoral
[7] = Stability in rat liver microsomes; format: in vitro ADME
Aqueous solubility = format: physicochemical
NSG mice = assay: Maximum tolerated dose; format: in vivo; conditions: for start of notable symptoms of distress and inactivity: mice killed before end of 10-d study
Method in brief: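 Weighed NSG mice received test compound dissolved in saline i.p. at 1, 2, 5 or 15 mpk, once daily for 10 consecutive days. Clinical observations and body weights were recorded daily. Surviving animals were killed with carbon dioxide at study end.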

Stability in rat plasma = format: in vitro ADME
[8] = Histological analyses of collected tissues; format: in vivo, NSG mice; conditions: Rh-PPO-treated mice, i.p.
[9] = First mouse experiments exploring the administration route; format: in vivo
[10] = Plasma pharmacokinetics after i.p. dose; format: in vivo, NSG mice; conditions: for AUC0–8 h / Cmax / t1/2: mouse plasma
Method in brief: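 After the final i.p. dose (0.5 or 1 mpk) in xenograft-bearing NSG mice, blood was taken by cardiac puncture at 0.5, 1, 2, 4 and 8 h (three mice/group/time) into heparinized vials on ice. Plasma was spun at 15,000 × g, 5 min, RT, and stored at −80 °C. Proteins were precipitated with acetonitrile containing a rhodium-complex internal standard. Intact complex was measured by LC-MS/MS; AUC0–8 h came from the concentration curve.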

[11] = Mouse body weights during i.p. treatment; format: in vivo, NSG mice; conditions: Rh-PPO treatment groups, both i.p. schedules

## O=C1[O][Pt]2([NH][C@@H]3CCCC[C@H]3[NH]2)[O]C1=O [oxaliplatin, reference compound]
[1]
  distribution of metal among organs: platinum was distributed evenly
[2]
  pIC50: 4.56
HCT116 xenograft tumors [3]; 7.5 mpk i.p.
  mouse deaths: found dead in cage: 45.5%
[4]
  half-life: 0.235 h
HCT116 xenograft tumors [5]
  tumor volumes at conclusion of study: statistically similar tumor volumes

## [Rh(chrysi)(phen)(2-(pyridine-2-yl)propan-2-ol]Cl2 [Rh-PPO]
[1]
  distribution of metal among organs: accumulation of rhodium most significantly in the liver
CRC cell lines
  potency relative to cisplatin: five times more potent
HCT116 xenograft tumors [6]
  toxicity of intratumoral administration: significant systemic toxicity; also recorded: unacceptably toxic
[2]
  pIC50: 6.60
[2]; MMR-deficient HCT116O vs matched MMR-proficient HCT116N
  cytotoxicity toward HCT116O compared to HCT116N cells: highly potent and selective cytotoxicity
HCT116 xenograft tumors [3]; Rh-PPO 0.5/1 mpk, oxaliplatin 7.5 mpk i.p.
  increase in life span (ILS) relative to vehicle: 12%
HCT116 xenograft tumors [3]; Rh-PPO 1 mpk, oxaliplatin 7.5 mpk i.p.
  mice killed due to poor health and inactivity: 10%
HCT116 xenograft tumors [3]; both Rh-PPO treatment groups
  mice that died due to tumors reaching maximum allowable size (15 mm): 90%
[7]
  stability in rat liver microsomes: up to 4 h
Aqueous solubility
  aqueous solubility: high aqueous solubility
NSG mice; 1, 2, 5 mpk i.p. daily
  body weight change in MTD study: lost body weight in a dose-dependent manner
NSG mice; 1 mpk i.p. daily for 10 d
  clinical observations: only mild symptoms of distress; also recorded: tolerated over a 10-d period with minor indications of systemic toxicity
NSG mice; 2 mpk i.p. daily
  start of notable symptoms of distress and inactivity: 4 days
NSG mice; 5 mpk i.p. daily
  start of notable symptoms of distress and inactivity: 2 days
Stability in rat plasma
  stability in rat plasma: up to 4 h
[8]
  organ morphology (histology): normal organ morphology
[9]; 20 mpk i.v.
  tolerability of i.v. administration: not well tolerated
[9]; oral
  oral bioavailability: zero oral bioavailability
[10]; 0.5 mpk i.p.
  AUC0–8 h: 1.31 µM·h
  Cmax: 450 nM
  t1/2: 1.11 h
[10]; 1 mpk i.p.
  exposure level (Cmax) relative to in vitro cell IC50 of 250 nM: ~2.5 fold
  AUC0–8 h: 1.52 µM·h
  Cmax: 650 nM
  t1/2: 1.79 h
[10]; i.p. dosing, 0.5 and 1 mpk
  time to peak plasma concentration: ≤ 30 min
[10]; read-out: maximum plasma concentration (Cmax), 1 mpk i.p.
  Cmax: 650 nM
[11]
  significant mouse weight loss (more than 15% of original body weight): neither treatment schedule resulted in significant mouse weight loss
HCT116 xenograft tumors [5]; Rh-PPO treatment groups (0.5 and 1 mpk i.p.), day 21, efficacy experiment 1
  reduction in tumor volume relative to vehicle: 25 ± 2.7% and 25%
HCT116 xenograft tumors [5]
  tumor volumes at conclusion of study: statistically similar tumor volumes
